Experimental data reported in ChEMBL document CHEMBL3351994, “Synthesis and biological evaluation of novel millepachine derivatives as a new class of tubulin polymerization inhibitors” (J Med Chem, 2014).

What was measured:
Rattus norvegicus = assay: Volume of distribution at steady state in rat at 9 mg/kg, po; type: ADME, organism-based; parameters: dose 9 mg/kg, route oral; conditions: in vivo
HepG2 [1] = assay: Induction of apoptosis in human HepG2 cells assessed as necrotic cells at 200 nM after 24 hrs by annexin-V-FITC and propidium iodide staining based flow cytometry (reference value: 2.16%); type: functional
Summary of the method: (§1)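 HepG2 cells treated with 50, 100 or 200 nM compound or DMSO vehicle for 24 or 48 h at 37 °C. Labeled with annexin-V-FITC and PI and analyzed by flow cytometry. Cells classified as early apoptotic (annexin-V+/PI−), late apoptotic (annexin-V+/PI+) or necrotic (annexin-V−/PI+).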

[2] = Antiproliferative activity against taxol resistant human HCT8 cells assessed as inhibition of cell proliferation after 48 hrs by MTT assay; type: functional, cell-based; conditions: HCT-8, 48 h
Summary of the method: (§2)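 Cells grown at 37 °C in humidified 5% CO2. K562, C26 and HCT lines in RPMI-1640; other lines in DMEM; both media with 10% FBS, penicillin and streptomycin. 1000 cells/well seeded, incubated overnight, then compound at various doses for 48 h. MTT added for 4 h, formazan dissolved in DMSO, absorbance read at 590 nm. IC50 from dose–response curves, mean ± SEM of at least three independent experiments.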

[3] = Antiproliferative activity against human A2780S cells assessed as inhibition of cell proliferation after 48 hrs by MTT assay; type: functional, cell-based; conditions: A2780, 48 h
Summary of the method: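 Cells grown in DMEM with 10% FBS, penicillin/streptomycin at 37 °C, 5% CO2. 1000 cells/well seeded, incubated overnight, then exposed to various doses for 48 h. MTT added for 4 h, formazan dissolved in DMSO, absorbance read at 590 nm. IC50 = concentration inhibiting proliferation by 50%, mean ± SEM of dose–response curves from at least three independent experiments.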

HepG2 [4] = assay: Induction of apoptosis in human HepG2 cells assessed as late apoptotic cells at 100 nM after 24 hrs by annexin-V-FITC and propidium iodide staining based flow cytometry (reference value: 1.03%); type: functional; summary of the method: as §1
HepG2 [5] = assay: Induction of apoptosis in human HepG2 cells assessed as necrotic cells at 50 nM after 24 hrs by annexin-V-FITC and propidium iodide staining based flow cytometry (reference value: 2.16%); type: functional
[6] = Cmax in rat at 2.25 mg/kg, iv; type: ADME, organism-based; parameters: dose 2.25 mg/kg, route intravenous; conditions: in vivo
Summary of the method: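 Rat pharmacokinetics; oral and intravenous dosing, with group sizes of 5, 5 and 4 rats. Parameters derived: systemic clearance, volume of distribution, area under the plasma concentration–time curve, maximum plasma concentration and percent oral bioavailability.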

HepG2 [7] = assay: Induction of cell cycle arrest in human HepG2 cells assessed as accumulation at G0/G1 phase at 100 nM after 24 hrs by propidium iodide staining based flow cytometry (reference value: 58.2%); type: functional
HepG2 [8] = assay: Induction of apoptosis in human HepG2 cells assessed as late apoptotic cells at 200 nM after 24 hrs by annexin-V-FITC and propidium iodide staining based flow cytometry (reference value: 1.03%); type: functional; summary of the method: as §1
HepG2 [9] = assay: Induction of apoptosis in human HepG2 cells assessed as late apoptotic cells at 50 nM after 48 hrs by annexin-V-FITC and propidium iodide staining based flow cytometry (reference value: 1.03%); type: functional; summary of the method: as §1
HepG2 [10] = assay: Induction of apoptosis in human HepG2 cells assessed as late apoptotic cells at 50 nM after 24 hrs by annexin-V-FITC and propidium iodide staining based flow cytometry (reference value: 1.03%); type: functional; summary of the method: as §1
HepG2 [11] = assay: Induction of apoptosis in human HepG2 cells assessed as early apoptotic cells at 200 nM after 48 hrs by annexin-V-FITC and propidium iodide staining based flow cytometry (reference value: 3.63%); type: functional; summary of the method: as §1
HepG2 [12] = assay: Induction of apoptosis in human HepG2 cells assessed as early apoptotic cells at 200 nM after 24 hrs by annexin-V-FITC and propidium iodide staining based flow cytometry (reference value: 3.63%); type: functional; summary of the method: as §1
HepG2 [13] = assay: Induction of cell cycle arrest in human HepG2 cells assessed as accumulation at G0/G1 phase at 200 nM after 24 hrs by propidium iodide staining based flow cytometry (reference value: 58.2%); type: functional
HepG2 [14] = assay: Induction of apoptosis in human HepG2 cells assessed as necrotic cells at 200 nM after 48 hrs by annexin-V-FITC and propidium iodide staining based flow cytometry (reference value: 2.16%); type: functional
HepG2 [15] = assay: Induction of apoptosis in human HepG2 cells assessed as necrotic cells at 50 nM after 48 hrs by annexin-V-FITC and propidium iodide staining based flow cytometry (reference value: 2.16%); type: functional
MCF7 = assay: Resistance index, ratio of IC50 for adriamycin resistant human MCF7 cells to IC50 for parental human MCF7 cells; type: functional
HepG2 [16] = assay: Induction of apoptosis in human HepG2 cells assessed as necrotic cells at 100 nM after 24 hrs by annexin-V-FITC and propidium iodide staining based flow cytometry (reference value: 2.16%); type: functional; summary of the method: as §1
A-375 = assay: Antiproliferative activity against human A375 cells assessed as inhibition of cell proliferation after 48 hrs by MTT assay; type: functional, cell-based; conditions: A-375, 48 h; summary of the method: as §2
HUVEC = assay: Cytotoxicity in HUVECs after 48 hrs by MTT assay; type: cell-based; conditions: Homo sapiens
Summary of the method: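 HUVEC proliferation measured by MTT after 48 h exposure. IC50 derived from the dose–response.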

HepG2 [17] = assay: Induction of apoptosis in human HepG2 cells assessed as early apoptotic cells at 100 nM after 48 hrs by annexin-V-FITC and propidium iodide staining based flow cytometry (reference value: 3.63%); type: functional; summary of the method: as §1
HepG2 [18] = assay: Induction of cell cycle arrest in human HepG2 cells assessed as accumulation at G0/G1 phase at 50 nM after 24 hrs by propidium iodide staining based flow cytometry (reference value: 58.2%); type: functional
[19] = Antiproliferative activity against mouse C26 cells assessed as inhibition of cell proliferation after 48 hrs by MTT assay; type: functional, cell-based; conditions: C26, 48 h; summary of the method: as §2
HepG2 [20] = assay: Induction of apoptosis in human HepG2 cells assessed as viable cells at 200 nM after 48 hrs by annexin-V-FITC and propidium iodide staining based flow cytometry (reference value: 93.2%); type: functional; conditions: HepG2, 48 h, read-out: Activity
HepG2 [21] = assay: Induction of apoptosis in human HepG2 cells assessed as viable cells at 100 nM after 48 hrs by annexin-V-FITC and propidium iodide staining based flow cytometry (reference value: 93.2%); type: functional; conditions: HepG2, 48 h, read-out: Activity
HepG2 [22] = assay: Induction of apoptosis in human HepG2 cells assessed as early apoptotic cells at 100 nM after 24 hrs by annexin-V-FITC and propidium iodide staining based flow cytometry (reference value: 3.63%); type: functional; summary of the method: as §1
HepG2 [23] = assay: Induction of apoptosis in human HepG2 cells assessed as late apoptotic cells at 100 nM after 48 hrs by annexin-V-FITC and propidium iodide staining based flow cytometry (reference value: 1.03%); type: functional; summary of the method: as §1
[24] = Antiproliferative activity against adriamycin resistant human MCF7/ADR cells assessed as inhibition of cell proliferation after 48 hrs by MTT assay; type: functional, cell-based; conditions: NCI/ADR-RES; summary of the method: as §2
HepG2 [25] = assay: Induction of apoptosis in human HepG2 cells assessed as early apoptotic cells at 50 nM after 48 hrs by annexin-V-FITC and propidium iodide staining based flow cytometry (reference value: 3.63%); type: functional; summary of the method: as §1
NCI-H358 = assay: Antiproliferative activity against human NCI-H358 cells assessed as inhibition of cell proliferation after 48 hrs by MTT assay; type: functional, cell-based; conditions: NCI-H358, 48 h; summary of the method: as §2

COc1ccc(/C=C/C(=O)c2ccc(OC)c3c2OC(C)(C)C=C3)cc1N
Vdss (Rattus norvegicus): 25 L/kg
Activity (HepG2 [1]): 1.95%
IC50 [2]: 152 nM
IC50 [3]: 20 nM
Activity (HepG2 [4]): 12.43%
Activity (HepG2 [5]): 4.71%
Cmax [6]: 2940 ng/mL
Activity (HepG2 [7]): 34.8%
Activity (HepG2 [8]): 23.46%
Activity (HepG2 [9]): 17.69%
Activity (HepG2 [10]): 4.28%
Activity (HepG2 [11]): 20.14%
Activity (HepG2 [12]): 11.45%
Activity (HepG2 [13]): 37.6%
Activity (HepG2 [14]): 3.54%
Activity (HepG2 [15]): 2.76%
Ratio IC50 (MCF7): 1.6
Activity (HepG2 [16]): 3.83%
IC50 (A-375): 22 nM
IC50 (HUVEC): 450 nM
Activity (HepG2 [17]): 16.34%
Activity (HepG2 [18]): 56.6%
IC50 [19]: 26 nM
viability at 0.2 µM (HepG2 [20]): 41.7%
viability at 0.1 µM (HepG2 [21]): 48.8%
Activity (HepG2 [22]): 9.65%
Activity (HepG2 [23]): 29.45%
IC50 [24]: 17 nM
Activity (HepG2 [25]): 13.45%
IC50 (NCI-H358): 12 nM
